# Assay results pooled from the literature.
# Target: Serine/threonine-protein kinase 25 (STK25, Homo sapiens, UniProt O00506)
Compound,test,setting,remaining binding
O=C(NCCCC1CCCCC1)c1ccc(CNC(=O)c2cnn(-c3ccccc3)c2C(F)(F)F)cc1,"cell-free assay, competition with immobilised ligand",0.1 µM,81%
O=C(c1ccc(Nc2ncc(Cl)c(-c3cc4ccccc4s3)n2)cc1)N1CCC(N2CCCC2)CC1,"binding, competition with immobilised ligand",1 µM,32%
CN(CCCC(F)(F)F)c1nccc(-c2cnn3ncccc23)n1,binding,1 µM,100%
O=C(c1ccc(Nc2ncc(Cl)c(-c3ccc(Cl)s3)n2)cc1)N1CCC(N2CCCC2)CC1,"binding, competition with immobilised ligand",1 µM,22%
COc1cnc(Nc2cccc(S(N)(=O)=O)c2)nc1N1CCN(c2ccccc2)C(=O)C1,"binding, competition with immobilised ligand",1 µM,100%
Nc1ncc2c(n1)-c1c([nH]c3ccc(C#CC4CC4)cc13)CCCC2,"binding, competition with immobilised ligand",1 µM,100%
O=C(NCC1CCOCC1)c1n[nH]cc1NC(=O)c1c(F)cccc1F,"binding, competition with immobilised ligand",1 µM,95%
C[C@H]1CCN(c2nccc(-c3cnn4ncccc34)n2)C1,binding,1 µM,100%
O=C(NCCCN1CCOCC1)c1ccc(Nc2nccc(-c3cc4ccccc4s3)n2)cc1,"binding, competition with immobilised ligand",1 µM,67%
CCC(=O)N[C@H]1CC[C@@H](C(=O)N(C)c2ccc(-c3nc4ccccc4o3)cc2)C1,"cell-free assay, competition with immobilised ligand",1 µM,100%
N[C@@H]1CCN(c2nccc(-c3cnn4ncccc34)n2)C1,binding,1 µM,100%
c1cncc(-c2cccc(Nc3nccc(NC4CCCCC4)n3)c2)c1,"binding, competition with immobilised ligand",10 µM,100%
Cc1cnn2ncc(-c3ccnc(N(C)C)n3)c2c1,binding,1 µM,100%
CN(C)C(=O)Cn1cc(-c2nc(C3(c4ccc(-c5cnc(N)nc5)cc4)CC3)no2)cn1,"cell-free assay, competition with immobilised ligand",1 µM,100%
CN(C)c1nccc(-c2cnn3ncccc23)n1,binding,1 µM,90%
CC(=O)C1=C(C)N(c2cccc(C(F)(F)F)c2)C(=O)N[C@@H]1c1ccc(C#N)nc1,"cell-free assay, competition with immobilised ligand",1 µM,89.9%
COc1cnc(Nc2cccc(S(N)(=O)=O)c2)nc1N1CCN(c2ccccc2)CC1,"binding, competition with immobilised ligand",1 µM,100%
CCCOc1ccc([C@H]2[C@H](C(=O)O)[C@@H](c3ccc4c(c3)OCO4)CN2CC(=O)Nc2c(CC)cccc2CC)cc1,"cell-free assay, competition with immobilised ligand",1 µM,100%
CN(C)c1nccc(-c2cnc3ncccn23)n1,binding,1 µM,100%
c1ccc(N2CCN(Cc3nc4ccccc4[nH]3)CC2)nc1,"binding, competition with immobilised ligand",1 µM,94%
C=CC(=O)N1CCC(C(=O)NCC(=O)N2CCN(c3nc(-c4cnc(N)nc4C(F)F)nc(N4CCOCC4)n3)CC2)CC1,"binding, competition with immobilised ligand",1 µM,96%
